Most compounds without a hit are left out; they make up all but 2.2% or so of the library.
TCR-CD3 inh = blocks the human TCR-CD3 interaction | TAMRA-labeled TCR probe fluorescence, biochemical | inhibition, % at 9.4 µM | 360,000 compounds, 0.37% hits; in the data active = inhibition above about 19%;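 also: recombinant mutant TCR 2C K166C tagged with TAMRA read by polarization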
mABHD4 FP = ABHD4 (mouse) inhibition, primary FP screen. purified mABHD4, FP-Rh probe fluorescence polarization. inhibition, % at 8.92 µM. 370,000 compounds, 0.54% hits. Q8VD66;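 active = inhibition exceeding the mean over every tested compound plus 3 SD, cut at about 30% in these data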
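Test system: mABHD4 protein | Buffer or medium: HEPES pH 7.0 buffer, 150 mM NaCl, 0.01% Pluronic F-127 | Probe or stimulus: FP-Rh fluorescent activity-based probe, added after compound pre-incubation | Timing: Pre-incubation 45 min, probe exposure 60 min, at 25 °C | Technique: Fluorescence polarization, excitation 525 nm, emission 598 nm, BODIPY TMR filters | Repeats: Single well per compound (singlicate)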
LEDGF integ inh = blocks HIV-1 LEDGF/p75-dependent DNA integration | inhibition, % at 3.7 µM | TR-FRET IN-LEDGF/p75 DNA integration, Eu/Cy5 | 370,000 compounds, 0.64% hits;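 active = inhibition above the screen-wide mean plus 3 SD, cut at about 13% in these data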;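 also: signal is the Cy5 over europium emission ratio at 671 and 618 nm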
HTRA1 inhibitor = HTRA1 (human) protease inhibition. recombinant HTRA1, FP-rhodamine activity-based probe, fluorescence polarization. inhibition, % at 5.96 µM. 340,000 compounds, 0.5% hits. AID 504803; in the data active = inhibition above about 36%
Target sequence (Q92743 whole entry, looked up): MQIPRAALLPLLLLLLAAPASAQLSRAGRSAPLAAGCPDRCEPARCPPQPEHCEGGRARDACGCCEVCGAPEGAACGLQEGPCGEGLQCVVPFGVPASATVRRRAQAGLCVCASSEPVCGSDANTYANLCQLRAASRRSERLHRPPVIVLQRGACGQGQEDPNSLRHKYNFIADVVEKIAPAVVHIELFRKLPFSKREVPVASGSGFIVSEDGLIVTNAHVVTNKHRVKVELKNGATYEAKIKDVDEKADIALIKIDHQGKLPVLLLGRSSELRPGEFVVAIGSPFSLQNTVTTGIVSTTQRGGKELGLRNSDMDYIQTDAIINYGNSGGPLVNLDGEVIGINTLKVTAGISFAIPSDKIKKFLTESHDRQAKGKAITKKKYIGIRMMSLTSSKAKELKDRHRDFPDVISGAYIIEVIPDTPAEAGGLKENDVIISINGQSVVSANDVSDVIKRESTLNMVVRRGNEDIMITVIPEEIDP
TDP2 absorb = blocks human TDP2 phosphodiesterase activity; inhibition, % at 12.8 µM; 370,000 compounds, 0.34% hits; recombinant TDP2, T5PNP hydrolysis, p-nitrophenol absorbance 415 nm; O95551;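 active = inhibition above the mean of all tested compounds plus 3 SD, set per campaign, cut at about 25% in these data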
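Read-out basis: percent inhibition. System: recombinant human TDP2. Buffer or medium: Mg2+-containing Tris-HCl buffer, pH 7.5. Repeats: single replicate. Timing: reaction 2 h, 37 °C. Benchmarks: high control without enzyme, low control DMSO plus TDP2. Probe or stimulus: 5 mM T5PNP. Doses: 12.8 µM only. Measured by: epi absorbance of p-nitrophenol freed from T5PNP by hydrolysis.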
SIAE inh = human SIAE inhibition, primary screen; Q9HAT2; SIAE FP-Rh probe binding, fluorescence polarization; inhibition, % at 9.66 µM; 370,000 compounds, 0.69% hits; AID 1053197;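 active = inhibition above a cutoff: mean of compounds within the control limits plus 3 SD of those, cut at about 17% in these data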
mABHD4 conf = ABHD4 (mouse) inhibition, FP confirmation; shares compounds with mABHD4 FP; purified mABHD4, FP-Rh probe fluorescence polarization; 1,800 compounds, 55% hits; inhibition, % at 8.92 µM;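 active = mean inhibition across replicates above the hit cutoff set in the primary screen, cut at about 30% in these data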
TDP2 inh conf = human TDP2 inhibition, confirmation; shares compounds with TDP2 absorb; recombinant human TDP2, absorbance read-out; inhibition, % at 12.8 µM; 1,100 compounds, 22% hits; AID 743263; in the data active = inhibition above about 25%
IN multimer act = activates HIV-1 integrase multimerization in LEDGF counter-screen | shares compounds with LEDGF integ inh | TR-FRET HIV-1 integrase multimerization, biochemical | 2,000 compounds, 17% hits | activation, % at 7.7 µM; in the data active = activation above about 8.9%
TR-FRET interf = TR-FRET optical interference, LEDGF/p75 integration counter-screen | shares compounds with LEDGF integ inh | TR-FRET optical interference counterscreen, HIV-1 IN multimerization | inhibition, % at 7.7 µM | 2,000 tested, under 10 active | AID 1053135;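 active = inhibition above the mean over all tested compounds plus 3 SD, which no compound reached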
LEDGF integ conf = confirmation of HIV-1 LEDGF/p75-dependent integration inhibitors | shares compounds with LEDGF integ inh | TR-FRET LEDGF/p75-dependent HIV-1 integration, biochemical | inhibition, % at 3.7 µM | 2,000 compounds, 36% hits | AID 1053136; in the data active = inhibition above about 14%
SIAE inh conf = human SIAE inhibition, confirmation. 2,300 compounds, 13% hits. AID 1117263. inhibition, % at 9.66 µM. shares compounds with SIAE inh. SIAE FP-Rh activity-based probe, fluorescence polarization;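 active = mean inhibition of the replicates above the hit cutoff set in the primary screen, cut at about 17% in these data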;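 also: inhibitors lower polarization as more probe stays unbound to SIAE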
Hits are given with their value; n = inactive; x = no result given.

SMILES	TCR-CD3 inh	mABHD4 FP	LEDGF integ inh	HTRA1 inhibitor	TDP2 absorb	SIAE inh	mABHD4 conf	IN multimer act	TR-FRET interf	LEDGF integ conf	others
COc1ccccc1N(O)C1CC(=O)N(c2ccc(Br)cc2)C1=O (configuration not stated)	n	34	n	n	n	20	n	x	x	x	SIAE inh conf=n
CN(C)c1ccc(C=Nc2ccc(N(C)C)cc2)cc1	n	37	35	n	28	n	n	n	n	n	TDP2 inh conf=n
O=C(O)c1cc(O)c2c(c1)C(=O)c1cc(O)cc(O)c1C2=O	n	61	20	n	n	n	42	44	n	25
CCCCN1CC(COCc2ccccc2)Oc2cccc(Sc3ccc(OC)c(OC)c3)c2S1(=O)=O (configuration not stated)	n	n	n	x	n	n	x	x	x	x
C[C@H](NC(=O)[C@@H]1Cc2ccccc2CN1)C(=O)Nc1ccc2c(c1)OCO2	n	n	n	n	n	n	x	x	x	x
O=C(O)c1ccc2nc(-c3ccco3)c(-c3ccco3)nc2c1	n	63	86	n	34	n	n	73	n	76	TDP2 inh conf=n
C[C@H]1[C@H](NC(=O)c2ccc(Cl)c(C(F)(F)F)c2)CC[C@@]23CCCN2C(=O)CCC[C@@H]13	x	n	n	x	n	n	x	x	x	x
CCOC(=O)[C@@]12CN(C(=O)OC(C)(C)C)CC=C1N(Cc1ccc(OC)cc1)C(=O)[C@H]2CC(=O)NCC1CCCCC1	x	n	n	x	n	n	x	x	x	x
CCOc1cccc(=O)c2c(C)n(-c3ccc(C(=O)O)cc3)c(C)c12	n	39	76	n	n	n	n	n	n	30
O=[N+]([O-])c1c(NCCCO)cc(SCc2ccco2)c2nonc12	n	54	38	n	n	n	n	n	n	n
CCN1C(=O)/C(=C2\SC(=S)N(CCCOC)C2=O)c2ccccc21	n	n	n	n	n	n	x	x	x	x
Cc1ccc(C2=NN(C(=O)CSc3nnnn3C)C(c3ccco3)C2)cc1 (configuration not stated)	n	n	n	n	n	n	x	x	x	x
Cc1cc(S(=O)(=O)NC(=O)[C@H]2O[C@@H](n3ccc(=O)[nH]c3=O)[C@H](O)[C@@H]2O)ccc1Br	n	n	n	x	n	n	x	x	x	x
CC(=O)c1c(C)[nH]c(C(=O)NCc2ccc(F)cc2)c1C	n	n	n	n	n	n	x	x	x	x
O=c1oc2c(-c3ccc([N+](=O)[O-])cc3)cc(O)cc2s1	n	61	25	n	n	n	n	n	n	n
Nc1cc(Cl)nc(N/N=C/c2c(O)ccc3ccccc23)n1	n	32	n	n	n	19	n	x	x	x	SIAE inh conf=n
COc1cccc(=O)c2c(C)n(-c3ccc(C(=O)O)cc3)c(C)c12	n	30	17	n	n	n	n	n	n	23
Cc1ccc(/C=C2/C(=O)c3ccc(C(=O)O)cc3C2=O)o1	n	34	69	n	26	n	n	25	n	58	TDP2 inh conf=25
O=C(NN=Cc1cc(Br)c(O)c(Br)c1)c1ccccc1NS(=O)(=O)c1cccs1	n	34	n	n	n	19	33	x	x	x	SIAE inh conf=n
Cc1ccc(-n2nc3cc(C)c(N)cc3n2)cc1	n	n	n	n	n	n	x	x	x	x
